High-throughput results (PubChem BioAssay)
PP1 inh: counter-screen for PP5 inhibitors: inhibitors of human PP1-alpha | P62136 | purified PP1alpha, OMFP fluorescence | inhibition, % at 6.7 µM | hit rate 0.9% among 320,000 | AID 2235;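 active means inhibition above the mean inhibition of all tested compounds plus 3 SD, computed separately for each screening campaign, cut at about 15% in these data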
GSTO1 inh: counter-screen for RBBP9 inhibitors: inhibitors of human GSTO1. P78417. recombinant GSTO1, activity-based probe fluorescence polarization. inhibition, % at 5.96 µM. hit rate 1.1% among 300,000. AID 1974;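 active means inhibition above the campaign mean inhibition plus 3 SD, cut at about 35% in these data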;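 further: 0% = GSTO1-1 with DMSO and 100% = wells lacking GSTO1-1 enzyme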
Target sequence (P78417 whole entry, looked up): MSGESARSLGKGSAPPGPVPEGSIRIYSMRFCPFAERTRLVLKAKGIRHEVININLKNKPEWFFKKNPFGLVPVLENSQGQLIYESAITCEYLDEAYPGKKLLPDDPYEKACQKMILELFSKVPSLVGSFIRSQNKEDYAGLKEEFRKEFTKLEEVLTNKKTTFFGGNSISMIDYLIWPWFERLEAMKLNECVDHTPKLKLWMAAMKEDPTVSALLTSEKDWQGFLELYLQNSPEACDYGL
PP5 primary: blocks human protein phosphatase 5 activity; inhibition, % at 6.7 µM; hit rate 0.18% among 320,000; P53041; AID 1987; purified PP5c, OMFP substrate fluorescence;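 active means inhibition above the campaign's mean inhibition across all tested compounds plus 3 SD, cut at about 9.5% in these data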;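 further: 0% = DMSO only and 100% = 100 µM cantharidin control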
Apaf1 inhib: blocks human Apaf-1 apoptosome activity; inhibition, % at 20 µM; O14727; reconstituted apoptosome caspase-3 activity, DEVD-Rh110 fluorescence; hit rate 0.71% among 330,000; active means inhibition of at least 40% at 20 µM;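 further: plate controls were DMSO wells for no effect and DEVD-CHO caspase inhibitor wells for full effect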
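System: reconstituted apoptosome with Apaf-1, cytochrome c, caspase-9, procaspase-3, dATP; Signal: Rh110 fluorescence intensity; Schedule: 30 min compound preincubation, 50 min activation, room temperature; Reagent: cytochrome c trigger plus (Z-DEVD)2-Rh110 caspase-3 substrate.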
TDP2 absorb: blocks human TDP2 phosphodiesterase activity; O95551; recombinant TDP2, T5PNP hydrolysis, p-nitrophenol absorbance 415 nm; inhibition, % at 12.8 µM; hit rate 0.34% among 370,000;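 active means inhibition above the mean of all tested compounds plus 3 SD, set per campaign, cut at about 25% in these data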;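 further: 0% = DMSO with enzyme and 100% = buffer with substrate but no TDP2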
Target sequence (O95551 whole entry, looked up): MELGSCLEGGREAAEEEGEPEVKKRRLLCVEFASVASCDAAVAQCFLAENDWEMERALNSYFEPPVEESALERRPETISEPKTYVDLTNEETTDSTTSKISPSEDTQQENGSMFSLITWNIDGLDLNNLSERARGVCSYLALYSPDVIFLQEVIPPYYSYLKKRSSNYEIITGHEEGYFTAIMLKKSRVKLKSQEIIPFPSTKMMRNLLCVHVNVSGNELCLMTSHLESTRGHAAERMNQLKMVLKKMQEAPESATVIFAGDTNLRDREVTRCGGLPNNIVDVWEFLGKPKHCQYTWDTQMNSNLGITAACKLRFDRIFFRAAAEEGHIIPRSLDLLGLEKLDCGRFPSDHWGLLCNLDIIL
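System: recombinant human TDP2 / Amount: 120 nM TDP2 per well / Also added: 5 mM T5PNP chromogenic substrate / Doses: 12.8 µM single point, 1% DMSO / Incubation: 2 h at 37 °C / Detection: p-Nitrophenol epi absorbance / Evaluation: % inhibition relative to enzyme-containing and enzyme-free wells / Repeats: singlicate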
Numbers without * were called inactive; . = not tested or not shown. In the library only some 2.1% were active in any assay of this set; here they are far more common.

SMILES	PP1 inh	GSTO1 inh	PP5 primary	Apaf1 inhib	TDP2 absorb
CC(=O)NCc1ccc(C(=O)CCl)s1	10	78*	-1	-1	-4
COc1ccc(C=Nn2c(-c3ccc(F)cc3)n[nH]c2=S)c(OC)c1OC	.	.	.	.	-10
O=C1C(Cl)=C(N2CCCC2)C(=O)N1c1ccc(F)cc1	-3	35*	0	-8	8
CCN(C(=O)Cn1nnc(-c2ccncc2)n1)c1ccccc1	.	.	.	.	8
Cc1nnc(NC(=O)c2ccc(S(=O)(=O)N3CCCCCC3)cc2)o1	17*	2	1	-9	0
COc1ccc(S(=O)(=O)N2CCN(c3ccc4nnc(-c5ccccc5)n4n3)CC2)cc1	3	8	2	65*	1
COc1ccc(/C=C2\CN(Cc3ccccc3)C/C(=C\c3ccc(OC)cc3OC)C2=O)c(OC)c1	16*	-18	4	21	-12
C[C@@H]1CN([C@@H](C)CO)C(=O)CCCn2nncc2CO[C@H]1CN(C)C(=O)Nc1ccc(N2CCN(C)CC2)cc1	.	.	.	.	6
COc1ccc(NC(=O)c2noc(C(C)C)c2[N+](=O)[O-])cc1	0	33	3	-2	-9
C=CCN(CC=C)C(=O)C1c2ccccc2Oc2ccccc21	.	.	.	.	-6
COC(=O)c1ccc(NC(=O)CNC(=O)c2sc3ccccc3c2Cl)cc1	15*	.	2	8	-9
COC(=O)c1ccccc1N/C=C1\CCc2c(c(C)nn2-c2ccccn2)C1=O	-1	23	2	69*	1
O=C(CCSCCC(=O)NCc1ccc(F)cc1)NCc1ccc(F)cc1	0	1	2	2	3
C=CCN1C(=O)[C@@H](CC(=O)N2CCSCC2)[C@]2(C(=O)OC)CCCCC=C12	.	.	.	.	-4
CCCCCCCCCCCCN1[C@@H](CC(=O)O)c2cc(F)ccc2S1(=O)=O	16*	18	3	24	-5
COC(=O)CCC(=O)OC1(C)C(=O)C=C2C=C(C3CC3)N(CC(C)C)C=C2C1=O (centres undefined)	.	.	.	53*	.
CCOc1ccc(N=C2SC(C(=O)Nc3ccccc3C#N)C(N)=C2C(=O)Nc2ccc(Cl)cc2)cc1 (centres undefined)	19*	-9	4	16	5
CN1CC=C2C(C#N)=C(N)C(C#N)(C#N)[C@H](c3ccoc3)[C@H]2C1	5	41*	2	25	.
O=c1cc(Nc2cccc(Br)c2)[nH]c(=O)[nH]1	5	-9	3	7	8
O=C(COC(=O)COc1ccc(Cl)cc1Cl)Nc1cccnc1Cl	1	35*	-2	7	7
CCCC[C@H]1C2CC(OC(=O)Nc3cccc(C(F)(F)F)c3)C(C2)[C@H]2CCCCN21 (some centres undefined)	.	.	.	.	1
C=CCN1C[C@@H](COCc2ccccc2)OCCS1(=O)=O	.	.	.	.	-4
COCCN=C1N[C@@H](c2ccccc2)C(C(=O)OC)=C(C)N1Cc1ccccc1	-9	-2	0	2	4
CCC1(C)NC(=O)N(CC(=O)N2CCC(Cc3ccccc3)CC2)C1=O (centres undefined)	-5	.	-2	58*	-4
C#CCOCCOCCOCCNc1nc(N2CCN(C(=O)CCCCCCCCCCNC(=O)[C@H]([C@@H](C)CC)n3cc(CCCCN=C(N)N)nn3)CC2)nc(N2CCN(C(=O)CCCCCCCCCCNC(=O)[C@H](CCCN=C(N)N)n3cc(C[C@@H](C)CC)nn3)CC2)n1	68*	10	9.8*	46*	.
SMILES	PP1 inh	GSTO1 inh	PP5 primary	Apaf1 inhib	TDP2 absorb
Cc1ccc2nc(CCl)[n+]([O-])c(-c3ccccc3)c2c1	-1	36*	9	3	6
CCOC(=O)[C@]12CCCC=C1N(CCc1ccc(OC)c(OC)c1)C(=O)[C@H](CC(=O)NCCc1ccccc1OC)C2	.	.	.	.	6
COc1ccc(C[C@H]2CN3C(=NC[C@@H]3Cc3ccccc3)N2CCNC(=O)CCC2CCCCC2)cc1	7	2	1	52*	-11
COC(=O)c1ccc(-n2c(C)cc(C(=O)COC(=O)C3=COCCO3)c2C)cc1	.	.	.	7	1
O=C(Nc1nc(-c2ccccc2)cs1)C1COc2ccccc2O1 (centres undefined)	0	-6	2	10	-5
O=[N+]([O-])c1ccc(S(=O)(=O)N2CCN(c3ccnc4cc(Cl)ccc34)CC2)cc1	17*	13	3	21	-4
CC(=O)Nc1ccc(C(=O)CCl)cc1	-1	.	2	5	3
Cn1cc(CN2CCC(C(=O)NC(c3ccc(F)cc3)c3ccc4ccccc4n3)CC2)c2ccccc21 (centres undefined)	.	.	.	.	6
Cc1cc(NC(=O)Nc2cccc(F)c2)n(-c2ccccc2)n1	.	.	.	.	-4
CCCCNC(=O)C[C@H]1C[C@@]2(C(=O)OC)C(=C[C@H](C3CCCC3)O[C@@H]2C)N(Cc2ccc(Cl)cc2Cl)C1=O	.	.	.	.	-2
Cc1ccnc(NS(=O)(=O)c2ccc(NC(=O)c3ccc([N+](=O)[O-])s3)cc2)n1	-2	37*	0	-3	2
Cc1ccc(S(=O)(=O)NN2C(=O)/C(=C/c3cccs3)SC2=S)cc1	3	37*	0	10	-3
COc1ccc(/C=C2/Sc3ccc(C(=O)NCCN4CCCCCC4)cc3NC2=O)cc1	11	-41	4	49*	-7
Cc1ccc(-n2nc(C(=O)c3ccccc3)n3c(=O)c(Cc4ccccc4)nnc23)cc1	17*	0	1	4	1
O=C(NCCc1ccccc1)C(c1cccs1)N(C(=O)CCl)c1ccc(Cl)cc1 (centres undefined)	4	103*	2	14	4
CC1=C[C@]2(CN(CC3CC3)C3=N[C@H](c4ccccc4)CC(=O)N32)n2c(=O)n(-c3ccccc3)c(=O)n2C1	.	.	.	.	-5
Cc1ccc(Cn2ccsc2=NC(=O)CCl)cc1	-4	84*	0	4	-5
COC(=O)[C@]12C[C@H](CC(=O)NCCC(C)C)C(=O)N(Cc3ccc(Cl)cc3Cl)C1=C[C@H](C(C)(C)C)O[C@@H]2C	.	.	.	.	-8
CC(=O)Nc1ccc(NC(=O)COC(=O)c2ccc(C)s2)cc1	-3	5	2	-3	-4
Cc1ccc(Cn2cc(COC(=O)N3CCOCC3)nn2)cc1	.	.	.	.	8
CC(C)N(CC(=O)Nc1ccc(Cl)cc1C(F)(F)F)C(=O)CCl	-4	66*	-1	-12	8
COc1ccccc1Cc1c(-c2cccc(Br)c2)nc2c(C)cc(Br)cn12	.	.	.	.	7
O=C(c1cc2sccc2n1Cc1ccc(F)cc1)N1CCN(c2nc3ccccc3s2)CC1	17*	-11	3	22	2
Cc1cccc(NC(=O)C2CCN(c3ncccn3)CC2)c1C	.	.	.	.	3
